Screening results deposited in PubChem by several laboratories.
The list is not random: actives were taken first. Their share in the collection is about 1.1%.
hK5 inh: blocks human kallikrein 5 protease activity; 0.59% of 210,000 active; recombinant hK5, fluorogenic AMC substrate cleavage; inhibition, % at 5 µM;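 active = inhibition of 40% or more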
Target sequence (Q9Y337 67-293 limits assumed): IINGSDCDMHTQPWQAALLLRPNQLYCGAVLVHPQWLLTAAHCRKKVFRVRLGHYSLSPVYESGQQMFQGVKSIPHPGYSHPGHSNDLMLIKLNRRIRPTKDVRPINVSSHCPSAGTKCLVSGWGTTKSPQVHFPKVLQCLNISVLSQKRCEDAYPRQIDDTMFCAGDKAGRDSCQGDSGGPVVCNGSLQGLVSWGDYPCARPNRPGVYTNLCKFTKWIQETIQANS
Thrombin inh: blocks human thrombin protease activity | P00734 | alpha-thrombin, Boc-VPR-AMC fluorogenic substrate cleavage | inhibition, % at 5 µM | 0.26% of 220,000 active | AID 1046;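 active = inhibition at or above 40%; inactive = inhibition below 40%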
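System – human alpha-thrombin protein · Reagent – Boc-VPR-AMC substrate, 15 µM final · Compound – 5 µM single dose in 0.2% DMSO · Schedule – reaction at room temperature · Technique – AMC fluorescence at 355 nm excitation and 460 nm emission · Read-out basis – % inhibition relative to enzyme controls and enzyme-free blanks · Control set – no-compound enzyme wells and no-enzyme blanks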
FXIIa inh: inhibitors of human coagulation factor XIIa; purified FXIIa, Boc-QGR-AMC fluorogenic substrate, 2 h; inhibition, % at 5 µM; 0.3% of 220,000 active; in the data active = inhibition above about 40%
Furin inh: human furin inhibition. P09958. purified furin, fluorogenic substrate cleavage. inhibition, % at 20 µM or 30 µM. 0.061% of 220,000 active. AID 463115; in the data active = inhibition above about 25%
FXIa inh 1536: inhibitors of human coagulation factor XIa. P03951. purified FXIa, Boc-Glu-Ala-Arg-AMC fluorogenic substrate. inhibition, % at 5 µM. 0.14% of 220,000 active;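 active = inhibition of at least 40%; inactive = inhibition below 40%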;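 also: fluorescence of freed AMC excited at 355 nm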
Each line names hits and unclear results; the compound was inactive in the other large screens.

Cc1ccc(SCCC(=O)OC(C(=O)NC(N)=O)C(C)C)cc1 (stereo unspecified)	none
COC(=O)c1ccccc1NC(=O)Oc1ccc(C(C)C)cc1	hK5 inh 52
Cc1ccc(NC(=O)NCc2ccc3c(c2)OCO3)cc1	FXIIa inh 75
O=C(CSc1nnc(C2CC2)n1Cc1ccccc1)NCc1ccccc1	none
Cc1ccc(S(=O)(=O)N2CCN=C2c2ccccc2)cc1C	hK5 inh 45
O=C(COc1ccc(S(=O)(=O)Nc2ccccc2)cc1)N1CCOCC1	Thrombin inh 53
O=C(O)CS(=O)CC(=O)Nc1cccc(C(F)(F)F)c1 (stereo unspecified)	none
CCc1ccc(NC2CC(=O)N(c3ccc(OC)cc3OC)C2=O)cc1 (stereo unspecified)	Thrombin inh 43
COCCCn1c(-c2ccc(Cl)cc2)n[nH]c1=S	none
COc1cc(Br)c(C2C(C#N)=C(N)Oc3n[nH]c(-c4cccnc4)c32)cc1OC (stereo unspecified)	none (no result: Thrombin inh)
CCOC(=O)c1cc(-c2ccc(C)cc2)n(CC(=O)NCc2ccco2)c1C	hK5 inh 54
CC(OC(=O)CCc1nc2ccccc2c(=O)[nH]1)C(=O)c1ccc(C(C)(C)C)cc1 (stereo unspecified)	none
CCCCn1c(=O)c(CCC(=O)OCC(=O)Nc2ccc(F)c(Cl)c2)nc2ccccc21	none
CCCCOC(=O)C(C)Sc1n[nH]c(=O)[nH]c1=O (stereo unspecified)	none (no result: hK5 inh)
NC(=O)C1(N2CCCCC2)CCN(C(=O)CSc2nc3ccccc3s2)CC1	hK5 inh 59
CCc1ccccc1NC(=O)CSc1nc(-c2ccccc2)nn1C(=O)c1cccc([N+](=O)[O-])c1	none
Cc1nn(-c2ccccc2)c(Cl)c1/C=N/NC(=O)c1cccnc1	none
CCOC(=O)c1cccc(NC(=O)C2CCN(S(=O)(=O)c3cccs3)CC2)c1	none
CCn1c(CC(=O)Nc2ccc(C)cc2)n[nH]c1=S	none
O=C1/C(=N/n2cnnc2)c2ccccc2N1Cc1ccccc1	none
Cc1ccc(NC(=O)CSc2nnc([C@H](C)NC(=O)OC(C)(C)C)o2)c(C)c1	FXIIa inh 107
Clc1ccccc1Cn1nnc2c(NCCN3CCOCC3)ncnc21	FXIa inh 1536 47
CC(C)COc1ccc(CNC(=S)N/N=C/c2ccc([N+](=O)[O-])cc2)cc1	none
COc1ccc(C(=S)N2CCN(C)CC2)cc1Br	none
Cc1cc(Cl)c(S(=O)(=O)N2CCCC2)cc1OCC(N)=O	none (no result: hK5 inh)
CCC(=O)OCCn1c(=O)c2cc3c(=O)n(CCOC(=O)CC)c(=O)c3cc2c1=O	FXIIa inh 54
Cc1ccc(NC(=O)CN(C)C(=O)CCC(=O)c2cccs2)cc1	Thrombin inh 47
CCCC1C(C#N)=C(N)Oc2cc(C)n(C)c(=O)c21 (stereo unspecified)	none
CCOc1ccc(N(Cc2ccccc2F)C2=NC3CS(=O)(=O)CC3S2)cc1 (stereo unspecified)	hK5 inh 45
COC(=O)/C(=C/Nc1ccccc1)[N+](=O)[O-]	FXIIa inh 46
O=c1c2ccccc2nnn1CSc1nnc(COc2ccc(Cl)cc2)n1Cc1ccco1	hK5 inh 48
Cc1cc(N/N=C/c2ccccc2Br)nc2ccccc12	hK5 inh 42
COC(=O)c1c(NC(=O)CSc2nc3nc(C)cc(C)n3n2)sc(C)c1C	none
COCCCn1cn[nH]c1=S	hK5 inh 63
Cc1cccc(C(=O)Nc2sc(C)c(-c3ccccc3)c2C#N)c1	hK5 inh 56, Thrombin inh 53
CCOC(=O)CSc1nnc(CNC(=O)c2ccc([N+](=O)[O-])cc2)n1C	none
Cc1ccc(N2CC(C)Cn3c2nc2c3c(=O)n(CC(=O)OCc3ccccc3)c(=O)n2C)cc1C (stereo unspecified)	hK5 inh 44
CNC(=O)Nc1ccc(C2SCCS2)cc1	none
CCCn1c(-c2ccc[nH]c2=O)nc2cc(C)c(C)cc21	none (no result: hK5 inh)
Cc1noc(C)c1C(=O)Nc1nnc(CC(C)C)s1	none
c1ccc(Cn2nnc3c(NCCN4CCOCC4)ncnc32)cc1	none
O=C(c1cccc([N+](=O)[O-])c1)n1nc(-c2ccccc2)nc1NCc1ccccc1	Thrombin inh 67
COC(=O)C1=C(SC)N(c2ccccc2)C(c2ccccc2)CC1=O (stereo unspecified)	none
CCCCNC(=O)Nc1ccc(C2SCCS2)cc1	hK5 inh 60
CC(Sc1ncc(C(F)(F)F)cc1Cl)C(=O)NCC1CCCO1 (stereo unspecified)	none (no result: hK5 inh)
CCCn1c(SCC(=O)Nc2cccc(S(=O)(=O)N(C)C)c2)nc2ccccc2c1=O	none
CC(C)c1ccc(Nc2nnns2)cc1	none
